The array DNA melting data of Ke et al. (doi:10.1101/2024.01.08.574731)

What was measured:
[1] = melting temperature; fluorescence melt of hairpins on a sequencing array, two-state fit, raised by 9.35 °C to match UV melts; settings: sodium 0.088 M
How it was run: (§1)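 Library hairpins on a sequenced MiSeq flow cell carried annealed Cy3 and quencher oligos, and their Cy3 fluorescence was imaged in 50 mM Na-HEPES pH 8.0 with 25 mM NaCl, in 2.5 °C steps up to 60 °C. Signals were normalised to Cy3 before quenching and to control constructs. Melting temperature and folding enthalpy were obtained from bootstrapped two-state fits, combined by inverse-variance weighting across four replicates, and the fitted temperatures were then raised by 9.35 °C to match UV melts.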

[2] = folding enthalpy; higher = less favourable; fluorescence melt of hairpins on a sequencing array, two-state fit; settings: sodium 0.088 M
How it was run: as §1

Row | Sequence | Tm [1] | folding enthalpy [2]
1 | GGAGTCGAAAGACATTCC ((((((....)))..))) | 27.9 °C | -12.7 kcal/mol
2 | GGAGTCGAAAGACCCTCC ((((((....)))..))) | 48 °C | -16.7 kcal/mol
3 | GGAGTCGAAAGACGTCC ((((((....))).))) | 46 °C | -14.7 kcal/mol
4 | GGAGTCGCGAAAGCGTCC (((..(((....)))))) | 34.1 °C | -12.3 kcal/mol
5 | GGAGTCGGAAACAACTCC (((((.(....).))))) | 41.5 °C | -32.6 kcal/mol
6 | GGAGTCGGAAACGATTCC (((.(((....))).))) | 50.3 °C | -30.1 kcal/mol
7 | GGAGTCGGAAACGGCTCC ((((.((....)).)))) | 61 °C | -45.8 kcal/mol
8 | GGAGTCTCGAAAGAGTCC (((..(((....)))))) | 41.7 °C | -20.1 kcal/mol
9 | GGAGTGGGAAACCACTTC (.(((((....))))).) | 49.4 °C | -20.2 kcal/mol
10 | GGAGTGGGAAACTGCTCC ((((..(....)..)))) | 44.5 °C | -31.5 kcal/mol
11 | GGAGTTCCGAAAGGATCC (((..(((....)))))) | 31 °C | -12.8 kcal/mol
12 | GGAGTTCGAAAGAATTCC (((.(((....))).))) | 48.6 °C | -39.8 kcal/mol
13 | GGAGTTGCGAAAGCATCC (((..(((....)))))) | 32.5 °C | -12.7 kcal/mol
14 | GGAGTTGGAAACAATTCC (((.(((....))).))) | 43 °C | -29.6 kcal/mol
15 | GGAGTTGGAAACGATTCC (((.(.(....).).))) | 40.8 °C | -19.6 kcal/mol
16 | GGATAACGAAAGTTGTCC (((.(((....))).))) | 52.7 °C | -47.7 kcal/mol
17 | GGATAAGGAAACTTATTC (.(((((....))))).) | 30.4 °C | -21.2 kcal/mol
18 | GGATACGAAAGTAAGTCC ((((((....)))..))) | 22.2 °C | -9.06 kcal/mol
19 | GGATACGAAAGTAATCC ((((((....))).))) | 44.6 °C | -27 kcal/mol
20 | GGATACGCGAAAGCGTCC (((..(((....)))))) | 33 °C | -8.9 kcal/mol
21 | GGATACGGAAACGTATCC (((((((....))))))) | 64.2 °C | -40.9 kcal/mol
22 | GGATAGCGAAAGCTCTCC (((.(((....))).))) | 45.4 °C | -30.9 kcal/mol
23 | GGATAGCGAAAGCTTCC (((.(((....)))))) | 48.1 °C | -19 kcal/mol

Row | Sequence | Tm [1] | folding enthalpy [2]
24 | GGATATGAAAATATCC ((((((....)))))) | 50.9 °C | -31.6 kcal/mol
25 | GGATATTCGAAAGAATCC (((..(((....)))))) | 26.9 °C | -13.6 kcal/mol
26 | GGATCAGGAAACCGATCC (((((.(....).))))) | 46.4 °C | -39 kcal/mol
27 | GGATCCGAAAGGAATCC ((((((....))).))) | 50.8 °C | -31.7 kcal/mol
28 | GGATCCGAAAGGACATCC ((((((....)))..))) | 37.2 °C | -17.6 kcal/mol
29 | GGATCCGAAAGGACCTCC ((((((....)))..))) | 47.2 °C | -15.5 kcal/mol
30 | GGATCCGAAAGGATGTCC ((((((....)))..))) | 35.2 °C | -12.5 kcal/mol
31 | GGATCCGAAAGGATTCC ((((((....))).))) | 51.7 °C | -30.2 kcal/mol
32 | GGATCGAAAGATCC (((((....))))) | 65.3 °C | -29.6 kcal/mol
33 | GGATCGCGAAAGCGTCC (((.(((....)))))) | 52.6 °C | -22.7 kcal/mol
34 | GGATCGGCGAAAGCCTCC (((..(((....)))))) | 28.4 °C | -11.1 kcal/mol
35 | GGATCTGGAAACAGATCC (((((((....))))))) | 62.4 °C | -47.9 kcal/mol
36 | GGATCTGGAAACAGATTC (.(((((....))))).) | 46.2 °C | -28.9 kcal/mol
37 | GGATGCGAAAGCAAGTCC ((((((....)))..))) | 35.5 °C | -13.7 kcal/mol
38 | GGATGCGAAAGCAATCC ((((((....))).))) | 57.9 °C | -27.8 kcal/mol
39 | GGATGCGCGAAAGCGTCC (((..(((....)))))) | 41 °C | -12.3 kcal/mol
40 | GGATGGCGAAAGCCGTCC (((.(((....))).))) | 68.8 °C | -28.8 kcal/mol
41 | GGATGGGGAAACCCACCC ((.((((....)))).)) | 45.1 °C | -24.1 kcal/mol
42 | GGATGGGGAAACTCGTCC (((.(.(....).).))) | 38.5 °C | -25.2 kcal/mol
43 | GGATGTACGAAAGTATCC (((..(((....)))))) | 37.9 °C | -20.2 kcal/mol
44 | GGATGTCGAAAGACCTCC (((.(((....))).))) | 46.5 °C | -29 kcal/mol
45 | GGATGTGGAAACACGTTC (.(.(((....))).).) | 35.8 °C | -21.3 kcal/mol
46 | GGATGTGGAAACGCATCC (((((.(....).))))) | 52.2 °C | -41.4 kcal/mol
